Experimental data collected from several papers.
Target: Phosphatidylinositol 5-phosphate 4-kinase type-2 beta (PIP4K2B, Homo sapiens, UniProt P78356)
Residues used in one study (P78356 1-416): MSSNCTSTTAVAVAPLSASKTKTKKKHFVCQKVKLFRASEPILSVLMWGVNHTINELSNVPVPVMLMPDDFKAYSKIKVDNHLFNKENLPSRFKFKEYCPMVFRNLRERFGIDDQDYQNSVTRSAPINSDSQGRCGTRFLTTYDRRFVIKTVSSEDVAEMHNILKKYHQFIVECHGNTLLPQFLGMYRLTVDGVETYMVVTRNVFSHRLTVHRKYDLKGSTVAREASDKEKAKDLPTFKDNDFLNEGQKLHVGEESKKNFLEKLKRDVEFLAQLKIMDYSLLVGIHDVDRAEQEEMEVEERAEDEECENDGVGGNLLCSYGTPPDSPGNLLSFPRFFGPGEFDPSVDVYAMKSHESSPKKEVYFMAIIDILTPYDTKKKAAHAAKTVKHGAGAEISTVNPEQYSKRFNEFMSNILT

O=C(NCCCN1CCOCC1)c1ccc(Nc2ncc(Cl)c(-c3ccc(Cl)s3)n2)cc1 gave a remaining binding of 4.2% (binding, competition with immobilised ligand; 1 µM).
The remaining binding of N[C@H]1CCN(c2nccc(-c3cnn4ncccc34)n2)C1 is reported as 100% (binding; 1 µM).
Cc1c(NC(=O)c2cc(C(N)=O)nc3cc(F)ccc23)c(C(F)(F)F)nn1Cc1ccc(C#N)cc1 gave a remaining binding of 88% (cell-free assay, competition with immobilised ligand; 1 µM).
With CN(CCCC(F)(F)F)c1nccc(-c2cnn3ncccc23)n1 the remaining binding was 57% (binding; 1 µM).
For C[C@@H](c1cccc(C#N)c1)n1cc(Cl)cc(C(N)=O)c1=N, the remaining binding was 73% (cell-free assay, competition with immobilised ligand; 1 µM).
CNC(=O)[C@@H]1CC[C@@H](n2c(-c3ccc4cnccc4c3)nc3ccc(C(=O)NCc4cccc(C(N)=O)c4)cc32)C1 gave a remaining binding of 99% (binding, competition with immobilised ligand; 1 µM).
CN(c1nccc(-c2cnn3ncccc23)n1)C1CC1 has a remaining binding of 65% (binding; 1 µM).
For Cc1nc(N2CC[C@@H](O)C2)ncc1-c1cc(C(F)(F)F)cc2[nH]ncc12, the remaining binding was 100% (cell-free assay, competition with immobilised ligand; 1 µM).
With Cc1nc(NC(=O)N2CCC[C@H]2C(N)=O)sc1-c1ccnc(C(C)(C)C(F)(F)F)c1 the remaining binding was 100% (binding, competition with immobilised ligand; 10 µM).
With C[C@@H]1CCN(c2nccc(-c3cnn4ncccc34)n2)C1 the remaining binding was 100% (binding; 1 µM).
With O=C(NCCCN1CCOCC1)c1ccc(Nc2nccc(-c3cc4ccccc4s3)n2)cc1 the remaining binding was 11% (binding, competition with immobilised ligand; 1 µM).
With O=C(N[C@H]1CCCCC/C=C\C2C[C@@]2(C(=O)O)NC(=O)[C@@H]2C[C@@H](Oc3ccncc3)CN2C1=O)OC1CCCC1 (some centres unmarked) the remaining binding was 100% (binding, competition with immobilised ligand; 1 µM).
With COc1ncc2cc3ccccc3nc2c1C#N the remaining binding was 100% (cell-free assay, competition with immobilised ligand; 5 µM).
For C[C@@]1(Cc2ccc(C#N)cc2)C(=O)N(c2cc(Cl)cc(Cl)c2)c2ncc(C(=O)NC3(c4nc(C5CCC5)no4)CC3)n21, the remaining binding was 97% (cell-free assay, competition with immobilised ligand; 1 µM).
With O=C(c1ccc(Nc2ncc(Cl)c(-c3cc4ccccc4s3)n2)cc1)N1CCC(N2CCCC2)CC1 the remaining binding was 7.1% (binding, competition with immobilised ligand; 1 µM).
COc1cnc(Nc2cccc(S(N)(=O)=O)c2)nc1N1CCN(c2ccccc2)CC1 has a remaining binding of 100% (binding, competition with immobilised ligand; 1 µM).
For NS(=O)(=O)c1cc(NC(=O)Cc2ccccc2)ccc1Oc1cccc(Cl)c1, the remaining binding was 89% (cell-free assay, competition with immobilised ligand; 1 µM).
CCN1CCN(Cc2ccc(C(=O)Nc3ccc(C)c(Oc4ccc5c(c4)CC(=O)N5)c3)cc2C(F)(F)F)CC1 gave a remaining binding of 100% (binding, competition with immobilised ligand; 1 µM).
C[C@H](c1ccnc(Nc2nc3ccc(-c4cc(N(C)C)ncn4)cc3[nH]2)c1)N1CCN(C(=O)CC(F)(F)F)CC1 has a remaining binding of 75% (cell-free assay, competition with immobilised ligand; 0.1 µM).
For CC1CCCN1c1nccc(-c2cnn3ncccc23)n1 (centres unmarked), the remaining binding was 100% (binding; 1 µM).
With O=C(Nc1c[nH]nc1C(=O)NC1CCNCC1)c1cc(F)cc(F)c1 the remaining binding was 88% (binding, competition with immobilised ligand; 1 µM).
Cc1cnn2ncc(-c3ccnc(N(C)C)n3)c2c1 gave a remaining binding of 47% (binding; 1 µM).
The remaining binding of Nc1ncc2c(n1)-c1c([nH]c3ccc(C#CC4CC4)cc13)CCCC2 is reported as 86% (binding, competition with immobilised ligand; 1 µM).
